Assays:
[1] = Selectivity index, ratio of CC50 for human HepG2.2.15 cells to IC50 for Hepatitis B virus infected in human HepG2.2.15 cells assessed as inhibition of HBsAg secretion; format: functional
How it was run: (§1)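 SI = CC50 (CCK-8, HepG2.2.15, 8 days) divided by IC50 for inhibition of HBeAg or HBsAg secretion measured by ELISA in HepG2.2.15 supernatants.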

Hepatitis B virus [2] = assay: Antiviral activity against Hepatitis B virus infected in human HepG2.2.15 cells assessed as inhibition of HBeAg secretion by ELISA; format: functional, cell-based
How it was run: (§2)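 Supernatant from HepG2.2.15 cultures aspirated and HBeAg or HBsAg measured with a diagnostic ELISA kit, absorbance read on a plate reader. Inhibition (%) = (A normal cell group − A experimental group)/[…] × 100; IC50 is the concentration giving 50% inhibition of antigen secretion. Lamivudine positive control.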

[3] = Cytotoxicity against human HepG2.2.15 cells assessed as decrease in cell viability after 8 days by CCK-8 assay; format: toxicity, cell-based, HepG2 2.2.15
How it was run: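 HepG2.2.15 cells (HBV-transgenic human hepatoma) cultured in triplicate for 8 days with five doses of compound; untreated cells as controls. CCK-8 reagent added 0.5 h before end of culture, absorbance read at 450 nm, percent cell death calculated; CC50 is the concentration killing 50% of cells.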

Hepatitis B virus [4] = assay: Antiviral activity against Hepatitis B virus infected in human HepG2.2.15 cells assessed as inhibition of HBsAg secretion by ELISA; format: functional, cell-based; how it was run: as §2
[5] = Selectivity index, ratio of CC50 for human HepG2.2.15 cells to IC50 for Hepatitis B virus infected in human HepG2.2.15 cells assessed as inhibition of HBeAg secretion; format: functional; how it was run: as §1
Hepatitis B virus [6] = assay: Antiviral activity against Hepatitis B virus infected in human HepG2.2.15 cells assessed as inhibition of viral DNA replication after 8 days by real-time fluorescent PCR method; format: functional, cell-based; details: HepG2.2.15, 192 h
How it was run: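 HepG2.2.15 cells exposed to compounds […] for 8 days; 100 µL culture supernatant added to extraction buffer, boiled 10 min, centrifuged 10 min, and aliquots assayed for extracellular HBV DNA by fluorescent-probe real-time quantitative PCR kit. Lamivudine positive control.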

Hepatitis B virus [7] = assay: Antiviral activity against Hepatitis B virus; format: functional
[8] = Cytotoxicity against human HepG2.2.15 cells assessed as decrease in cell viability after 8 days by CCK-8 assay
[9] = Cytotoxicity against human HepAD38 cells; format: toxicity, cell-based
Hepatitis B virus [10] = assay: Antiviral activity against Hepatitis B virus infected in human HepAD38 cells assessed as inhibition of viral DNA replication; format: functional, cell-based

IC50 (Hepatitis B virus [2]) [µM] | IC50 (Hepatitis B virus [4]) [µM] | IC50 (Hepatitis B virus [6]) [µM] | IC50 (Hepatitis B virus [7]) [µM] | IC50 (Hepatitis B virus [10]) [µM] | SMILES | Ratio CC50/IC50 [1] | CC50 at 192 h [3] [µM] | Ratio CC50/IC50 [5] | IC50 at 8 days [8] [µM] | IC50 [9] [µM]
26 | 50.1 | – | – | – | CC(C)Cc1nn(-c2nccs2)cc1C(=O)NCc1ccccc1F | >2 | > 100 | >3.85 | – | –
< 6.25 | 49.3 | – | – | – | CCOC(=O)c1cn(-c2ccccc2[N+](=O)[O-])nc1CC(C)C | 0.1 | 4.85 | >0.78 | – | –
> 100 | > 100 | – | – | – | CCOC(=O)c1cn(-c2ccc([N+](=O)[O-])cc2)nc1CC(C)C | – | > 100 | – | – | –
71.6 | 68.5 | – | – | – | CCOC(=O)c1cn(-c2ccc(OC)cc2)nc1CC(C)C | 1.12 | 77.1 | 1.08 | – | –
47.9 | 41.9 | – | – | – | CCOC(=O)c1cn(-c2cccc(C(=O)O)c2)nc1CC(C)C | 0.17 | 7.1 | 0.15 | – | –
8.84 | 41.8 | – | – | – | CC(C)Cc1nn(-c2nccs2)cc1C(=O)NCc1ccc(F)cc1F | 2 | 83.6 | 9.46 | – | –
95.7 | > 100 | – | – | – | COc1ccc(CNC(=O)c2cn(-c3nccs3)nc2CC(C)C)cc1 | – | > 100 | >1.05 | – | –
– | – | 1.1 | – | – | CCOC(=O)c1nc(-c2cncs2)sc1CC(C)C | – | – | – | – | –
> 100 | > 100 | – | – | – | CCOC(=O)c1cn(-c2ccc(F)cc2)nc1CC(C)C | – | > 100 | – | – | –
17.2 | 58.8 | – | – | – | CC(C)Cc1nn(-c2nccs2)cc1C(=O)NCc1cccc(F)c1 | >1.7 | > 100 | >5.8 | – | –
> 100 | > 100 | – | – | – | CCOC(=O)c1cn(-c2nccs2)nc1CC(C)C | – | > 100 | – | – | –
86.2 | > 100 | – | – | – | CC(C)Cc1nn(-c2nccs2)cc1C(=O)NCc1ccc(O)cc1 | – | > 100 | >1.16 | – | –
31.4 | 44.5 | – | – | – | CC(C)Cc1nn(-c2nccs2)cc1C(=O)NCc1ccc(F)cc1 | >2.25 | > 100 | >3.18 | – | –
24.7 | 25.9 | – | – | – | CC(C)Cc1nn(-c2cccc(F)c2)cc1C(=O)Nc1ccc(F)cc1 | 1.4 | 36.2 | 1.47 | – | –
> 100 | > 100 | – | – | – | CC(C)Cc1nn(-c2nccs2)cc1C(=O)NCc1ccc(C(F)(F)F)cc1 | – | > 100 | – | – | –
71.2 | > 100 | – | – | – | CC(C)Cc1nn(-c2cccc(F)c2)cc1C(=O)NCc1ccncc1 | – | > 100 | >1.41 | – | –

IC50 (Hepatitis B virus [2]) [µM] | IC50 (Hepatitis B virus [4]) [µM] | IC50 (Hepatitis B virus [6]) [µM] | IC50 (Hepatitis B virus [7]) [µM] | IC50 (Hepatitis B virus [10]) [µM] | SMILES | Ratio CC50/IC50 [1] | CC50 at 192 h [3] [µM] | Ratio CC50/IC50 [5] | IC50 at 8 days [8] [µM] | IC50 [9] [µM]
2.22 | 24.3 | – | – | – | CC(C)Cc1nn(-c2nccs2)cc1C(=O)Nc1ccc(F)cc1 | 3.44 | 83.7 | 37.69 | – | –
70.6 | 63.3 | – | – | – | CCOC(=O)c1cn(-c2cccc(OC)c2)nc1CC(C)C | 1.11 | 70.5 | 1 | – | –
> 100 | > 100 | – | – | – | CC(C)Cc1nn(-c2nccs2)cc1C(=O)NCc1ccc(N)cc1 | – | > 100 | – | – | –
– | – | – | < 0.05 | – | CCOC(=O)c1nc(-c2cccc(F)c2)sc1CC(C)C | – | – | – | – | –
44.8 | 57.6 | – | – | – | COc1ccc(CONC(=O)c2cn(-c3cccc(F)c3)nc2CC(C)C)cc1 | 1.18 | 67.9 | 1.52 | – | –
> 100 | > 100 | – | – | – | CCOC(=O)c1cn(-c2ccc(C(=O)O)cc2)nc1CC(C)C | – | > 100 | – | – | –
31.6 | 34.7 | 1.33 | – | – | CC(C)Cc1sc(-c2nccs2)nc1C(=O)NCc1ccc(F)cc1 | 1.48 | 51.5 | 1.63 | 50.4 | –
34 | 51.9 | – | – | – | CC(C)Cc1nn(-c2cccc(F)c2)cc1C(=O)NNc1ccc(F)cc1 | – | 45.4 | 1.34 | – | –
> 100 | > 100 | – | – | – | Nc1ccn([C@@H]2CS[C@H](CO)O2)c(=O)n1 [LAMIVUDINE] | – | > 100 | – | – | –
59.4 | 63.3 | – | – | – | CCOC(=O)c1cn(-c2cccc([N+](=O)[O-])c2)nc1CC(C)C | 0.94 | 59.3 | – | – | –
82.3 | 94.8 | – | – | – | CCOC(=O)c1cn(-c2ccccc2F)nc1CC(C)C | >1.05 | > 100 | >1.21 | – | –
– | – | 76.4 | – | – | COC(=O)c1nc(-c2cnc([C@@H](NC(=O)c3cccs3)C(C)C)s2)oc1C | – | – | – | – | –
> 100 | > 100 | – | – | – | CC(C)Cc1nn(-c2cccc(F)c2)cc1C(=O)NCc1ccc(F)cc1 | – | > 100 | – | – | –
38.5 | 38.6 | – | – | – | CC(C)Cc1nn(-c2cccc(F)c2)cc1C(=O)NCc1ccccc1 | 2.23 | 85.9 | 2.23 | – | –
– | – | – | – | 0.13 | COc1ccccc1/C(Br)=C(/NC(=O)c1ccc([N+](=O)[O-])cc1)C(=O)N1CCCCC1 | – | – | – | – | > 51
> 100 | > 100 | – | – | – | CC(C)Cc1nn(-c2cccc(F)c2)cc1C(=O)NCC1CCN(C(=O)OC(C)(C)C)CC1 | – | > 100 | – | – | –

From ChEMBL document CHEMBL3870310, “Design, synthesis and evaluation of pyrazole derivatives as non-nucleoside hepatitis B virus inhibitors” (Eur J Med Chem, 2016)
